The subject of data set [1] is MRSA ATCC 33591. Description: In vitro resistance development, serial passage study. The data set is classed as cell-based, Staphylococcus aureus. As to conditions: cation-adjusted MHB, ratio of MIC after passage to MIC before first passage.
Data set [2] deals with murine red blood cells (RBCs). Description: Hemolytic activity. The following applies: 1 h. The data set is classed as cell-based. Summed up: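 Fresh murine RBCs washed twice in 35 mM PBS (150 mM NaCl, pH 7.4) and suspended at 4% (v/v). Mixed 1:1 with 2-fold serial dilutions of test compound in PBS and held 1 h at 37 °C. After centrifugation, supernatant diluted in PBS and hemoglobin read at 414 nm. Lysis % scaled between PBS and 0.1% Triton X-100 (100%). Duplicate wells, two days.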

Data set [3] relates to MRSA ATCC 33591. Description: MIC, broth microdilution. It is filed as cell-based, Staphylococcus aureus. The method in brief: (§1)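 Broth microdilution: mid-log cells washed, suspended in cation-adjusted MHB or TSB (0.25% glucose, 0.5% NaCl), and adjusted to 10^8 CFU/mL (OD600 0.5). Added to 2-fold serial dilutions of test compound in 0.2% BSA/0.01% acetic acid, final about 2–5 × 10^5 CFU/mL in polypropylene wells. Incubated 16–18 h at 37 °C, 180 rpm; A600 read. MIC = lowest concentration fully inhibiting growth. Duplicates on at least two days.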

The subject of data set [4] is MSSA ATCC 29213. The experiment in a line: MIC, broth microdilution. The data set is classed as cell-based, Staphylococcus aureus. Summed up: as §1
Data set [5] deals with S. aureus cells. The experiment in a line: MIC of palmitic acid, preliminary studies. The data set is classed as cell-based. The following applies: Staphylococcus aureus.
The test system of data set [6] is S. aureus biofilm. Description: Inhibition of biofilm formation, both strains pooled. It is filed as cell-based, Staphylococcus aureus. The following applies: identical conditions, 24 h, TSB, MSSA and MRSA. Summed up:
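Overnight S. aureus diluted to 10^5 CFU/mL in TSB (0.25% glucose, 0.5% NaCl). Biofilms grown 24 h at 37 °C in polystyrene wells with 20 μM test compound. Biomass by crystal violet after two PBS washes, read at 570 nm. Metabolic activity by resazurin: plate sonicated 5 min at 40 kHz, 30 min dark at room temperature, ex 550/em 590 nm. Viable cells by scraping into PBS, sonicating, plating and counting after 16–18 h at 37 °C.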

Data set [7] deals with MSSA ATCC 29213 and MRSA ATCC 33591. The experiment in a line: Killing kinetics of stationary phase cells in TSB medium, both strains pooled. It is filed as cell-based, Staphylococcus aureus. As to conditions: 10 × MIC, 10^7 CFU/mL. The method in brief: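 Adjusted to 10^7 CFU/mL (OD600 0.05) in the same medium and incubated at 37 °C with test compound at 30, 40 or 50 μM; vancomycin included as comparator. Aliquots taken at 15 and 30 min, 1, 2, 3 and 24 h, serially diluted and drop-plated; colonies counted after 16–18 h. Three independent runs.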

Data set [8] has as its system MSSA ATCC 29213. The experiment in a line: Killing of stationary phase cells in PBS, colony count. The data set is classed as cell-based, Staphylococcus aureus. The following applies: 2 h, 10^5 CFU/mL stationary phase cells. Summed up:
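Stationary-phase cells washed once and resuspended in 10 mM PBS (150 mM NaCl, pH 7.4). Adjusted to about 10^8 CFU/mL (OD600 0.5), then diluted 10-fold serially to 10^5 CFU/mL. Exposed to test compound for 2 h at 37 °C, 180 rpm; aliquots diluted, plated and counted after overnight incubation at 37 °C. Bactericidal defined as >3 log reduction versus untreated control.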

Data set [9] has as its system 3T3 murine fibroblast cells. The experiment in a line: Cytotoxicity, MTT assay. The data set is classed as cell-based. As to conditions: 2% Triton X-100, positive control. The method in brief:
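3T3 murine fibroblasts seeded at 0.2 × 10^5 cells/well in DMEM with 10% FBS for 24 h to about 75% confluence. Exposed to 20 or 50 μM test compound in serum-free DMEM for 2 h at 37 °C, 5% CO2. Washed, then 0.1 mg/mL MTT for 2 h in the dark; formazan dissolved in DMSO and read at 570 nm. Survival % = OD570 sample/untreated × 100. Two independent runs in duplicate.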

For data set [10], the system named is stationary phase S. aureus cells. Description: SEM and TEM of stationary phase cells. The data set is classed as cell-based, Staphylococcus aureus. The following applies: 20 μg/mL, positive control.
[11] abbreviates: Staphylococcus aureus, ATCC33591|MRSA.
Setting [12] is: tryptic soy broth (0.25% glucose, 0.5% NaCl).
The mark [13] stands for this setting: Staphylococcus aureus, ATCC29213|MSSA.

Data on nine molecules can be found in article PMC7658953 (ACS Omega, 2020).

In brackets after ≈: the same amount, converted by molar mass. Several values for one entry are separate records, joined by “and”; a condition that tells them apart may be missing. Identical values can stand only once.

Regarding `O=C(O)c1cn(C2CC2)c2cc(N3CCNCC3)c(F)cc2c1=O` [ciprofloxacin], in [1], the “increase in MIC after 18 serial passages at sub-MIC concentrations” value was determined as 66 fold.
Consider `CC[C@H](C)[C@H](NC(=O)CN)C(=O)NCC(=O)N[C@@H](C)C(=O)N[C@H](C(=O)N[C@@H](CC(C)C)C(=O)N[C@@H](CCCCN)C(=O)N[C@H](C(=O)N[C@@H](CC(C)C)C(=O)N[C@H](C(=O)N[C@H](C(=O)NCC(=O)N[C@@H](CC(C)C)C(=O)N1CCC[C@H]1C(=O)N[C@@H](C)C(=O)N[C@@H](CC(C)C)C(=O)N[C@H](C(=O)N[C@@H](CO)C(=O)N[C@@H](Cc1c[nH]c2ccccc12)C(=O)N[C@H](C(=O)N[C@@H](CCCCN)C(=O)N[C@@H](CCCNC(=N)N)C(=O)N[C@@H](CCCCN)C(=O)N[C@@H](CCCNC(=N)N)C(=O)N[C@@H](CCC(N)=O)C(=O)N[C@@H](CCC(N)=O)C(N)=O)[C@@H](C)CC)[C@@H](C)CC)[C@@H](C)O)[C@@H](C)O)C(C)C)C(C)C` [melittin], for which the “HC50 (concentration that causes lysis of 50% of the RBCs)” value in data set [2] is at most 3.9 µM.
Take `Cc1onc(-c2ccccc2)c1C(=O)N[C@@H]1C(=O)N2[C@@H]1SC(C)(C)[C@@H]2C(=O)O` [oxacillin]: the MIC in data set [3] (setting [11]) was 134 µM to 268 µM and 56.8 µg/mL to 114 µg/mL; in data set [3] (setting [12]), 134.1–268.3 μM and 56.8–113.6 μg/mL; in data set [4] (setting [13]) it was < 0.8 µM and < 0.35 µg/mL; in data set [4] (setting [12]) it was < 0.8 μM and < 0.35 μg/mL.
With `CCCCCCCCCCCCCCCC(=O)O` [palmitic acid], the MIC in [5] was over 50 µM.
Consider `CN[C@H](CC(C)C)C(=O)N[C@H]1C(=O)N[C@@H](CC(N)=O)C(=O)N[C@H]2C(=O)N[C@H]3C(=O)N[C@H](C(=O)N[C@H](C(=O)O)c4cc(O)cc(O)c4-c4cc3ccc4O)[C@H](O)c3ccc(c(Cl)c3)Oc3cc2cc(c3O[C@@H]2O[C@H](CO)[C@@H](O)[C@H](O)[C@H]2O[C@H]2C[C@](C)(N)[C@H](O)[C@H](C)O2)Oc2ccc(cc2Cl)[C@H]1O` [vancomycin], for which the MIC in data set [3] (setting [11]) was 0.48 to 0.96 µM (≈ 0.696 to 1.39 µg/mL); in data set [3] (setting [12]), 0.48−0.96 μM; in data set [4] (setting [13]) it was 0.48 µM (≈ 0.696 µg/mL); in data set [4] (setting [12]), 0.48 µM (≈ 0.696 µg/mL). Further, the “log reduction in the viable cell count of the biofilm” value in data set [6] is at least 4.8 log. For the same molecule, the “reduction of biofilm biomass (crystal violet)” value in data set [6] is reported as at least 98.32 ± 0.95%. The “reduction of metabolic activity in the biofilm (resazurin)” value in data set [6] is on record as 100%. Further, in data set [7] (24 h, range over MSSA and MRSA), the “log reduction in the cell count” value was 3.4–4.4 log. In data set [7] (up to 3 h), the cell viability entry is on record as “did not affect the cell viability”. Also, the “increase in MIC after 18 serial passages at sub-MIC concentrations” value in data set [1] was 8 fold.
Turning to “Ac-H^6-F^7-R^8-W^9-G^10-K^11-P^12-V^13-NH2 [α-MSH(6-13)]”, the “log reduction in viable cell count” value in data set [8] (20 μM) and in data set [8] (50 μM) was about 2 log each time.
Ac-K^11-P^12-V^13-NH2 [α-MSH(11-13)]: the “log reduction in viable cell count” value in data set [8] (150 μM) is listed as 0.7 log.
For Triton X-100, the “reduction in survival of the cells relative to untreated growth control” value in data set [9] was determined as 52.8%.
In the case of gramicidin D, the “bacterial morphology and surface integrity in SEM and TEM” value in data set [10] was “presence of cell debris, dents on the surface, and loss in shape of the cells”.
